From PubChem BioAssay
NS3 helicase inh: blocks Hepatitis C virus NS3 helicase unwinding; NS3 helicase DNA unwinding, Cy5 molecular beacon fluorescence; inhibition, % at 10.9 µM; 290,000 compounds, 0.56% hits; AID 1800;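 active = inhibition above the mean of all tested compounds plus 3 SD, set per campaign, cut at about 35% in these data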;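 note: 0% = DMSO wells and 100% = thioflavine S control wells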
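assay system = NS3 helicase fragment of HCV | buffer or medium = MOPS pH 6.5, MgCl2, DTT, Tween20, BSA | timing = 60 min unwinding reaction at 25 °C after ATP addition | signal = Cy5 beacon fluorescence read at start and 1 h | read-out basis = % inhibition of unwinding | control set = low DMSO, high thioflavine S at 110 µM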
EBNA-1 inh: blocks EBNA-1 binding to DNA. EBNA-1 DNA binding, fluorescence polarization. inhibition, % at 14.8 µM. 300,000 compounds, 0.34% hits; in the data active = inhibition above about 28%
ZTA DNA inh: blocks Epstein-Barr virus ZTA, an EBNA-1 counter-screen. inhibition, % at 11 µM. AID 2234. ZTA-DNA binding, fluorescence polarization. P03206. 320,000 compounds, 0.15% hits; in the data active = inhibition above about 33%
Target sequence (P03206 whole entry, looked up): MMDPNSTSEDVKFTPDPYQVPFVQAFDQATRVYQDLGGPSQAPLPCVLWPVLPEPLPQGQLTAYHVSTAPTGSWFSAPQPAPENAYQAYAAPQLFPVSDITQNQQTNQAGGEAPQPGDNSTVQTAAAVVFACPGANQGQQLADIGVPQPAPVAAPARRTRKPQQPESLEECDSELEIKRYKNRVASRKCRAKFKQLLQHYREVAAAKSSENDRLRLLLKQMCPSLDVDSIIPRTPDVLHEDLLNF
M18AAP inhibitor: PfM18AAP enzyme inhibition. recombinant PfM18AAP, H-Glu-NHMec fluorogenic cleavage. inhibition, % at 7.35 µM. 290,000 compounds, 1.2% hits;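 active = inhibition above the campaign mean inhibition over all tested compounds plus 3 SD, cut at about 28% in these data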;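 note: 0% = plate median of test compound wells and 100% = 2 mM ZnCl2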
ALR H2O2 inh: human ALR oxidase inhibition via reduced H2O2. P55789. purified ALR, DTT oxidation, H2O2 HRP-luminol luminescence. inhibition, % (test concentration not listed). 290,000 compounds, 3.8% hits. AID 485317;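 active = mean replicate inhibition above about 79%, with every replicate also reaching it, limit read from the data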
Target sequence (P55789 whole entry, looked up): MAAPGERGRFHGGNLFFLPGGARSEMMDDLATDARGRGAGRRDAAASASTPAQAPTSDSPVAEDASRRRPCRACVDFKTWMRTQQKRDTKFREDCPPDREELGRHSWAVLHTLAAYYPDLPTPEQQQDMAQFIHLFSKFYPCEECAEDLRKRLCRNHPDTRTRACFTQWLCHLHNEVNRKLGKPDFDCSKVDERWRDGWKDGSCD
HCV core dimer: HCV core protein dimerization inhibition | 300,000 compounds, 0.33% hits | TR-FRET GST/Flag-core106 dimerization, 1536-well | AID 1899 | inhibition, % at 5 µM;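 active = inhibition above the mean of all tested compounds plus 3 SD, set per screening campaign, cut at about 45% in these data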
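Material: GST/Flag-tagged HCV core106 proteins. Incubation: 4 h, 22.5 °C incubation. Read-out basis: inhibition (%) from 671 over 617 nm ratio. Measured by: TR-FRET, excitation 340 nm, emission 617 and 671 nm.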
Starred values were filed as active, the others as inactive; ? = inconclusive; . = no result given. Only some compounds are listed: those with a hit (about 5.2% of all), similar ones and a draw of the others.

SMILES	NS3 helicase inh	EBNA-1 inh	ZTA DNA inh	M18AAP inhibitor	ALR H2O2 inh	HCV core dimer
COc1ccccc1Nc1nc2ccc(C)cc2n2cnnc12	12	9	0	7	0	2
Cc1cc(C)c2nc(-c3ccncc3)cc(C(=O)N3CCN(Cc4ccccc4Cl)CC3)c2c1	-34	1	0	9	-4	14
COC(=O)/C(C#N)=C/c1ccc(-c2ccc(S(N)(=O)=O)cc2)o1	19	8	4	27	-3	-5
CCCCn1c(N)c(N(CC(C)C)C(=O)c2cccc(-n3cnnn3)c2)c(=O)[nH]c1=O	.	7	-4	.	-5	-8
O=C(CSC1=NCCN1)Nc1ccccc1[N+](=O)[O-]	-2	-4	-3	8	99*	0
O=C1CCC/C(=N/NC(=O)c2cc(NS(=O)(=O)c3cccs3)cc(NS(=O)(=O)c3cccs3)c2)C1	23	-9	3	30*	44	1
CCC(C)N1CC(O)=C(c2nc3ccccc3[nH]2)C1=N (stereo not given)	-3	3	-19	-7	82*	-8
COc1ccc(CC(=O)N2CCN=C2SCc2ccc([N+](=O)[O-])cc2)cc1	-7	6	5	-1	99*	2
CC(=O)N1CCN=C1SCc1ccccc1F	5	-4	-14	6	99*	-4
Cc1cccc(NC(=O)CSc2nc(-c3ccccc3)c(C#N)c(=O)[nH]2)c1C	16	12	11	2	91*	19
O=c1c(O[C@@H]2O[C@H](CO)[C@@H](O)[C@H](O)[C@H]2O)c(-c2ccc(O)cc2)oc2cc(O)cc(O)c12	.	.	.	.	94*	.
Cc1nnc(SCC(=O)N(CCC#N)c2ccc3c(c2)OCCO3)s1	.	.	11	.	1	.
COC(=O)c1ccc(COC(=O)CCc2nc(-c3ccccc3)c(-c3ccccc3)o2)cc1	-5	3	16	-8	-12	8
O=C1c2ccccc2NC(c2ccccc2O)N1O (stereo not given)	15	-12	-7	4	91*	-1
Cn1c(SCC(=O)Nc2cccc3ccccc23)nc(O)cc1=O	17	12	4	4	98*	4
COc1ccccc1N=c1oc2c(OC)cccc2cc1C(=O)NCc1ccco1	8	10	3	1	86*	5
COc1ccc(Cl)cc1NC(=O)CN1CCCCCC1	1	-9	-5	-4	-10	-1
O=C(CSc1nc2c(c(=O)n1-c1ccccc1)SCC2)N1CCOCC1	-2	4	3	-2	-1	-8
CC(CCc1ccccc1)NC(=O)CN1CCN(c2ccccc2)CC1 (stereo not given)	-17	-6	-28	2	99*	-2
N#Cc1c(NC(=O)c2cnccn2)sc2c1CCCC2	1	-8	-17	8	98*	-1
COc1cccc(NC(=O)C2CCN(C(=O)NC3CCCCC3)CC2)c1	0	9	-3	-11	0	-2
COc1cc(/C=N/NC(=O)C(=O)Nc2ccccn2)ccc1O	-13	5	-2	11	?	-4
Nc1nc(N)nc(-c2cc(O)ccc2O)n1	.	.	13	.	91*	.
CCOC(=O)c1ccc(N/C=C/C(=O)C(C)(C)C)cc1	2	4	-9	-1	-4	4
COc1cc(N)ccc1Cc1ccc(N)cc1OC	-5	-7	-7	2	97*	3
SMILES	NS3 helicase inh	EBNA-1 inh	ZTA DNA inh	M18AAP inhibitor	ALR H2O2 inh	HCV core dimer
O=C(NNc1ccc([N+](=O)[O-])cc1)C1CC2CCCC(C1)C2=O (stereo not given)	19	10	-2	26	86*	3
Cc1cc(C(=O)NCc2ccco2)c2ccccc2n1	0	-10	-5	-14	-26	4
O=C1CCC/C=C/C[C@H](CC(=O)N(CCO)Cc2ccccc2)C(=O)N[C@@H](Cc2ccccc2)CO1	.	.	.	.	0	.
C#CCNc1c2c(nc3ncnn13)CC(C)CC2 (stereo not given)	5	11	13	-9	0	-2
Cc1cccc(C(C)C)c1NC(=O)c1cc2ccccc2o1	9	-6	-12	-5	-6	-2
Cn1sc(NC(=O)c2ccc(Cl)cc2)nc1=O	1	7	3	5	97*	6
Cn1c(N)c(C(=O)CSc2nnc(C3CC3)n2Cc2ccccc2)c(=O)[nH]c1=O	.	.	-4	.	.	.
O=C(NN=Cc1c(O)ccc2ccccc12)c1ccc2c(c1)OCO2	.	.	.	.	-36	.
COc1ccccc1OCC(=O)Nc1oc(-c2ccccc2)c(-c2ccccc2)c1C#N	0	-11	-17	8	1	29
Cc1ccc2nc(-c3ccc(Br)o3)oc(=O)c2c1	5	5	-7	0	89*	0
CCc1sc(C(=O)Nc2nc(-c3ccccn3)cs2)cc1C	.	.	.	.	3	.
Cc1ccc(C)c(S(=O)(=O)N2CC(=O)N(CCc3ccccc3)C(=O)C2)c1	-8	-3	5	-3	6	0
COc1cc(/C=N/Nc2cc(C)nc(N)n2)ccc1O	8	3	15	8	98*	1
c1cc2c3c(cccc3c1)NC1(CCCCC1)N2	4	0	-12	2	-5	34
Cn1c(SCc2cccc3ccccc23)nnc1-c1ccco1	-2	9	-1	5	52	11
O=C(COC(=O)Cc1ccccc1F)NCCNC(=O)COC(=O)Cc1ccccc1F	.	-5	-18	.	12	2
COc1ccc(C=O)c(OC)c1	3	3	-13	-18	3	-3
O=C(CCSc1ccccc1)N1CCN(c2ccccc2)CC1	4	-6	4	-3	91*	3
Cc1cccc(C(=O)NCC(c2cccs2)N2CCOCC2)c1 (stereo not given)	.	-5	4	.	.	-5
CSc1ccc(/C=C(/NC(=O)c2ccccc2)C(=O)NCCN2CCOCC2)cc1	-11	6	-11	4	2	-6
COc1cccc(NC(=O)CN(C)C(C)C(=O)N2CCCCC2)c1 (stereo not given)	.	.	.	.	-8	.
CCN1C(=O)[C@H]2[C@@H](c3ccc(-c4ccc(OC)cc4)cc3)N3CCC[C@@]3(C(=O)OC)[C@H]2C1=O	.	13	17	.	1	9
Cc1cccc(C)c1NC1=NCCCCC1	0	-3	-23	-10	-1	-3
COc1ccc(NC(=O)CSc2nc3c(c(=O)n2C)SCC3)cc1OC	-3	-2	8	0	99*	-4
Cc1cc(C)nc(NS(=O)(=O)c2ccc(NC(=O)CSc3nc(-c4ccccc4)c(C#N)c(=O)[nH]3)cc2)n1	22	-4	-9	-1	99*	6
